Test results as given in ChEMBL document CHEMBL4028864 (J Med Chem, 2017).
Activity calls are given as the source filed them. No cut-off for these calls is given here.

Key:
HCT-116 = test: Antiproliferative activity against human HCT116 cells after 72 hrs by MTT assay; assay type: functional, cell-based; conditions: HCT-116, 72 h
[1] = Half life in rat liver microsome preincubated for 5 mins followed by NADPH addition by LC-MS/MS analysis; assay type: ADME; conditions: liver microsomes
Histone deacetylase 9 = Histone deacetylase 9 (Homo sapiens, UniProt Q9UKV0); test: Inhibition of HDAC9 (unknown origin) at 10 uM in presence of ATP relative to control
Procedure, shortened: (§1)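 HDAC enzyme inhibition was run by a contract laboratory.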

MOLM-14 = test: Induction of apoptosis in human MOLM14 cells assessed as increase in cleaved PARP level at 1 to 6 uM after 24 hrs by immunoblotting analysis; assay type: functional, cell-based
Procedure, shortened: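 KMS-12-BM and MOLM-14 cells were treated for 24 h and then lysed. Cleaved PARP was detected by immunoblotting.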

[2] = molecular target: Histone deacetylase 3/Nuclear receptor corepressor 2 (HDAC3/NCoR2) (Homo sapiens, UniProt O15379); test: Inhibition of human recombinant HDAC3 (1 to 428 residues)/N-terminal GST-tagged NCOR2 (395 to 489 residues) expressed in Baculovirus infected insect cells in presence of ATP; procedure, shortened: as §1
[3] = molecular target: Tyrosine-protein kinase JAK1 (Homo sapiens, UniProt P23458); test: Inhibition of human JAK1 using poly[Glu:Tyr] as substrate in presence of [gamma-33P]-ATP
Procedure, shortened: (§2)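 Kinase inhibition was tested by radiometric "Hotspot" profiling at a contract laboratory with 10 μM ATP.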

Plasma = test: Drug uptake in Wistar rat plasma at 5 mg/kg, po administered via gavage or 1 mg/kg, iv up to 2 hrs by LC-MS/MS analysis; assay type: ADME, organism-based; conditions: in vivo
Procedure, shortened: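 Wistar rats dosed once at 5 mg/kg po or 1 mg/kg iv. Plasma levels were followed as mean ± SEM over 24 h postdose and checked against the limit of quantitation at each time point.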

KMS-12-BM = test: cells; assay type: functional, cell-based; conditions: Homo sapiens, 48 h
[4] = Cmax in Wistar rat at 5 mg/kg, po administered via gavage by LC-MS/MS analysis; assay type: ADME, organism-based; parameters: dose 5 mg/kg, route oral; conditions: in vivo
Procedure, shortened: (§3)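 Wistar rats given a single 5 mg/kg oral dose. Plasma concentration–time profiles were plotted as mean ± SEM and sampled through 24 h postdose.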

[5] = Terminal half life in Wistar rat at 5 mg/kg, po administered via gavage by LC-MS/MS analysis; assay type: ADME, organism-based; conditions: in vivo, read-out: beta t1/2 (converted); procedure, shortened: as §3
[6] = molecular target: SRSF protein kinase 3 (Homo sapiens) (UniProt Q9UPE1); test: Inhibition of wild type human SRPK3 (P41 to P567 residues) expressed in bacterial cells assessed as residual activity at 1 uM by KINOMEscan assay relative to control; assay type: cell-based
Sequence of SRSF protein kinase 3 (Homo sapiens) (Q9UPE1 whole entry, the tested form may be a part): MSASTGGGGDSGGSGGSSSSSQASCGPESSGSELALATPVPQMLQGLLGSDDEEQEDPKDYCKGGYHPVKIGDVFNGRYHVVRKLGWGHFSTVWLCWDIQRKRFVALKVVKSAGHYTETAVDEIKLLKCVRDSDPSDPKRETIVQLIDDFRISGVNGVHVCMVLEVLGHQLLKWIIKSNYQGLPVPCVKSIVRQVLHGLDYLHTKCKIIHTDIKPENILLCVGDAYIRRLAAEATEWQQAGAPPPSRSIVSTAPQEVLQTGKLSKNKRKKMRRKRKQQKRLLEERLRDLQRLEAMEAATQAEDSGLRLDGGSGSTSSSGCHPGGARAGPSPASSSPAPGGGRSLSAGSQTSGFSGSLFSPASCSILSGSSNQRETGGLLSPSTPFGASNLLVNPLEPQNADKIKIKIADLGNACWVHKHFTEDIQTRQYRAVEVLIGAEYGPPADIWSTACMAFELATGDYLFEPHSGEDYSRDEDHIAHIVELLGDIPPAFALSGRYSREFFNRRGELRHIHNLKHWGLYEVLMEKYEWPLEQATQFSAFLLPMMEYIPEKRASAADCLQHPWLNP

[7] = molecular target: Protein deacetylase HDAC6 (Homo sapiens) (UniProt Q9UBN7); test: Inhibition of HDAC6 in human KMS-12-BM cells assessed as increase in acetylated tubulin level up to 6 uM after 16 hrs by immunoblotting analysis; assay type: cell-based
Procedure, shortened: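 KMS-12-BM and MOLM-14 cells were treated for 16 h and then lysed. Acetylated tubulin was detected by immunoblotting, and membranes were reprobed for total tubulin as loading control.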

[8] = molecular target: Rho-associated protein kinase 2 (Homo sapiens) (UniProt O75116); test: Inhibition of wild type human ROCK2 (M1 to T431 residues) expressed in mammalian cells assessed as residual activity at 1 uM by KINOMEscan assay relative to control; assay type: cell-based
Sequence of Rho-associated protein kinase 2 (Homo sapiens) (O75116 whole entry, looked up, the tested form may be a part): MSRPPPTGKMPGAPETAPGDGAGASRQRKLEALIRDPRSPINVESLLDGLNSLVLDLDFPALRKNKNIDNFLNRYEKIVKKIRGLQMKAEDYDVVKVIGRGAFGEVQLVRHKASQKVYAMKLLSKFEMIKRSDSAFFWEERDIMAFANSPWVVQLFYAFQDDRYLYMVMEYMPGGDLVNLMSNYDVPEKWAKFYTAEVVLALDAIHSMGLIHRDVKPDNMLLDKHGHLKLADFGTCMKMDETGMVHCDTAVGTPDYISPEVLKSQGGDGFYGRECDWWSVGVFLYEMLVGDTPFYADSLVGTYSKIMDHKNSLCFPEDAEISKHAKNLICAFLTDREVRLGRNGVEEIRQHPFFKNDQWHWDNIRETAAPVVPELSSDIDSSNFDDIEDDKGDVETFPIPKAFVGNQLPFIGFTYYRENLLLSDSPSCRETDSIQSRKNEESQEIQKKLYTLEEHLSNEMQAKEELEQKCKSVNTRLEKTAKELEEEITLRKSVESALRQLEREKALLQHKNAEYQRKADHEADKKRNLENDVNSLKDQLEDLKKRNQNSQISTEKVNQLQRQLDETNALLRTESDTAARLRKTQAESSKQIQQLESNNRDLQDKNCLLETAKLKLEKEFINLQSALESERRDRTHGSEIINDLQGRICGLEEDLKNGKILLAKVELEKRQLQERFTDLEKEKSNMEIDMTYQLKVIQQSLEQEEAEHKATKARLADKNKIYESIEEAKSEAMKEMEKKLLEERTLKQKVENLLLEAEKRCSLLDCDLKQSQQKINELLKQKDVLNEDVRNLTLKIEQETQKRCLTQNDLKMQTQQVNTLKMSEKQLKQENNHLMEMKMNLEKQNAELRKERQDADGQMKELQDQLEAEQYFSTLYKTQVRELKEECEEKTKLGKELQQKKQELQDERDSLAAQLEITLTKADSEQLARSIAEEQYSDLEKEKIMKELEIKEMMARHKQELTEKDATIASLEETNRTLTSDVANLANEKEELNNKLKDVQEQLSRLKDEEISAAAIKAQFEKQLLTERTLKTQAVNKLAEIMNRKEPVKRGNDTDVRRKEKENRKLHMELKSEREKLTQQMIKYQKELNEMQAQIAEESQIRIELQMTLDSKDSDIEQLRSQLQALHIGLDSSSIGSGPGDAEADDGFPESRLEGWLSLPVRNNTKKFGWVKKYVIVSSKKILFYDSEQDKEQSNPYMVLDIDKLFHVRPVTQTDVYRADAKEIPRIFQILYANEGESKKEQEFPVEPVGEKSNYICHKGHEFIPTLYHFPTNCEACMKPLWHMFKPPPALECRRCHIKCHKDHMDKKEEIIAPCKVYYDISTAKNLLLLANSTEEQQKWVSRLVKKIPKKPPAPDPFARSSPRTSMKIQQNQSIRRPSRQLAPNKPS

[9] = AUC (0 to infinity) in Wistar rat at 1 mg/kg, iv by LC-MS/MS analysis; assay type: ADME, organism-based; parameters: dose 1 mg/kg, time infinity, route intravenous; conditions: in vivo
Procedure, shortened: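 Wistar rats given a single 1 mg/kg iv dose. Plasma concentration–time profiles were plotted as mean ± SEM and sampled through 24 h postdose. Values were taken from the iv profile.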

Histone deacetylase 5 = Histone deacetylase 5 (Homo sapiens, UniProt Q9UQL6); test: Inhibition of C-terminal His tagged human recombinant HDAC5 (657 to 1123 residues) expressed in Baculovirus infected insect cells in presence of ATP; procedure, shortened: as §1
Sequence of Histone deacetylase 5 (Q9UQL6 whole entry, the tested form may be a part): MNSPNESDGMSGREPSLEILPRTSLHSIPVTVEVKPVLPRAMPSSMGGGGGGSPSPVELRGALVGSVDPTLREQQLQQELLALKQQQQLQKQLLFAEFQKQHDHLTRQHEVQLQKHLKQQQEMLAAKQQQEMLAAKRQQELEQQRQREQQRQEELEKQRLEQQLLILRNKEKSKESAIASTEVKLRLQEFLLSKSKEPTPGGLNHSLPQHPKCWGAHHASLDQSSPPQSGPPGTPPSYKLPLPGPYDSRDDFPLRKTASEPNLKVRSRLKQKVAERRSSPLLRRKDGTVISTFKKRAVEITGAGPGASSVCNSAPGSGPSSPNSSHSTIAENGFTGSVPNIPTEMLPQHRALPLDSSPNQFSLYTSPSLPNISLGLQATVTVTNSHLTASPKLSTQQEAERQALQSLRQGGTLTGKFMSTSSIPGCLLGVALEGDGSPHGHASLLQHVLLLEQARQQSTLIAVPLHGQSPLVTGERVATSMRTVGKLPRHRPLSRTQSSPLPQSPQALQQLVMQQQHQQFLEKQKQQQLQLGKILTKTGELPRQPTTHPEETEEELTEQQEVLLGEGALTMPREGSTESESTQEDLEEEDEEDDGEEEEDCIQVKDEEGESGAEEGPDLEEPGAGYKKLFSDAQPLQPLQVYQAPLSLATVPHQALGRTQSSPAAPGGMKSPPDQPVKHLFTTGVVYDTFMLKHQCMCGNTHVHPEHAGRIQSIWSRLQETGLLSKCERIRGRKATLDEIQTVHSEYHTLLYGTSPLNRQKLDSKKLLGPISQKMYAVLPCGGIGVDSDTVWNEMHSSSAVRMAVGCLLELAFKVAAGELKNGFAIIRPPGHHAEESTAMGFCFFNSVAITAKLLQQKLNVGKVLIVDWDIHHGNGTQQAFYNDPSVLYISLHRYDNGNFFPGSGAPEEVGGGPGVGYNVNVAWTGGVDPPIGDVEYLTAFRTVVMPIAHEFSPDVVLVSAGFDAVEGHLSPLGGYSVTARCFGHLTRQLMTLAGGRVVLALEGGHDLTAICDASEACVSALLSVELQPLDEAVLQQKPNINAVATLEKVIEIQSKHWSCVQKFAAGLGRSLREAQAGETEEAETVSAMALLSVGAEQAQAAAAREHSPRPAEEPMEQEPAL

HEL 92.1.7 = test: cells; assay type: functional, cell-based; conditions: Homo sapiens, HEL 92.1.7, 36 h
KG-1 = test: cells; assay type: functional, cell-based; conditions: Homo sapiens, KG-1, 48 h
[10] = molecular target: NUAK family SNF1-like kinase 2 (Homo sapiens) (UniProt Q9H093); test: Inhibition of wild type human SNARK (P22 to A333 residues) expressed in mammalian cells assessed as residual activity at 1 uM by KINOMEscan assay relative to control; assay type: cell-based
Sequence of NUAK family SNF1-like kinase 2 (Homo sapiens) (Q9H093 whole entry, the tested form may be a part): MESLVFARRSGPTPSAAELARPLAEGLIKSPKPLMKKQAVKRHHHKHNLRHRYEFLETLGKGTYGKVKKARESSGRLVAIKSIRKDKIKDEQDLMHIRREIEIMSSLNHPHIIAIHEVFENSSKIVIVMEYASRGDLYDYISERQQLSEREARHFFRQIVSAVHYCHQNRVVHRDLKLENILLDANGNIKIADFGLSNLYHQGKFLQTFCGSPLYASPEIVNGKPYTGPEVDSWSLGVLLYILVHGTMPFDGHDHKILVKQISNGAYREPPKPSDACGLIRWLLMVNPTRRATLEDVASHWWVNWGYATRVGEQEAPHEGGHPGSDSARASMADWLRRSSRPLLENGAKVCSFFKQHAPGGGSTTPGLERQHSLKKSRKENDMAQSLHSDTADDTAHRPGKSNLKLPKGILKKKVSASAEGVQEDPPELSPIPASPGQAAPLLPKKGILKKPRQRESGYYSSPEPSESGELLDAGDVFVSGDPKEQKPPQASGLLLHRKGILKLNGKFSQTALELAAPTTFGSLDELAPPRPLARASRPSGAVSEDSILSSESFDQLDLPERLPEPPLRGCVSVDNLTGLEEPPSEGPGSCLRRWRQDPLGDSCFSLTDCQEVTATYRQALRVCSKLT

[11] = molecular target: Polyamine deacetylase HDAC10 (Homo sapiens, UniProt Q969S8); test: Inhibition of human HDAC10 using fluorogenic peptide from p53 residues 379 to 382 as substrate in presence of ATP; procedure, shortened: as §1
MCF7 = test: cells; assay type: functional, cell-based; conditions: Homo sapiens, MCF7, 72 h
[12] = molecular target: Receptor-type tyrosine-protein kinase FLT3 (Homo sapiens) (UniProt P36888); test: Inhibition of human FLT3 using EAIYAAPFAKKK as substrate at 1 uM in presence of [gamma-33P]-ATP relative to control; procedure, shortened: as §2
Sequence of Receptor-type tyrosine-protein kinase FLT3 (Homo sapiens) (P36888 whole entry): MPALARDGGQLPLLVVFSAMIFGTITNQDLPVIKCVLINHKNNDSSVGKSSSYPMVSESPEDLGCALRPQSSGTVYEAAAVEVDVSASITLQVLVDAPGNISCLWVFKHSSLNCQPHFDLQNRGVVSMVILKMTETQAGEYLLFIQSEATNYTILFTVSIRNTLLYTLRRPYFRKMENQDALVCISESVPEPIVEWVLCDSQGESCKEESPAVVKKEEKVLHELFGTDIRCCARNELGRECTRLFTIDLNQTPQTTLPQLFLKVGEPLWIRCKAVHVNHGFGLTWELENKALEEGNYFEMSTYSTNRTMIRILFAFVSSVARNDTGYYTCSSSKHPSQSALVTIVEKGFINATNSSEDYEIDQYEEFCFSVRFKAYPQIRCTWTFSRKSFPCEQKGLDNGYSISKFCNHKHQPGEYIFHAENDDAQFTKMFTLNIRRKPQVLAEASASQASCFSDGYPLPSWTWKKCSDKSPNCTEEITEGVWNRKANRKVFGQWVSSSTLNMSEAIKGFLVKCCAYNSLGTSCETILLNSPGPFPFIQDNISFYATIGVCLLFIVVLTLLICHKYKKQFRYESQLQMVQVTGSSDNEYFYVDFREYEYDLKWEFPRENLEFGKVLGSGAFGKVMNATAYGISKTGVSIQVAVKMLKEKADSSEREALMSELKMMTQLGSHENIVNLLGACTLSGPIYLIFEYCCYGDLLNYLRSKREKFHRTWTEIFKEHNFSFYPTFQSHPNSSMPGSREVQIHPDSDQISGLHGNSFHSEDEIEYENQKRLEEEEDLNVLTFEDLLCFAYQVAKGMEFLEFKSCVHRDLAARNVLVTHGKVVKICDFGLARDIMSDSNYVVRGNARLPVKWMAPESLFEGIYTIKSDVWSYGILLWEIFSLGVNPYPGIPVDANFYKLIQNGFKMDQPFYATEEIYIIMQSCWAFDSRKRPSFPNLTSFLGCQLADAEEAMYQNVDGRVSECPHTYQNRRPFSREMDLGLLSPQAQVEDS

OPM-2 = test: Antiproliferative activity against human OPM2 cells after 48 hrs by CellTiter-Glo luminescent assay; assay type: functional, cell-based; conditions: OPM-2, 48 h

IC50 (HCT-116): 2320 nM
half-life [1]: > 200 min
inhibition (Histone deacetylase 9): 30%
IC50 [2]: 3.9 nM
IC50 [3]: 17 nM
Drug uptake (Plasma): Active
IC50 (KMS-12-BM): 2020 nM
Cmax [4]: 15.9 ng/mL
half-life [5]: 34.8 min
Activity [6]: 18%
inhibition [7]: Active
Activity [8]: 29%
AUC(0-inf) [9]: 175 ng·h/mL
IC50 (Histone deacetylase 5): 10500 nM
IC50 (HEL 92.1.7): 1330 nM
IC50 (KG-1): 150 nM
Activity [10]: 7.5%
IC50 [11]: 19 nM
IC50 (MCF7): 840 nM
inhibition [12]: 27%
Structure (SMILES): O=C(CCCCCCn1cc(-c2ncnc3[nH]ccc23)cn1)NO
Activity (MOLM-14): Dose-dependent effect
IC50 (OPM-2): 2160 nM
